Measurements gathered from unrelated publications.
Protocols differ between the studies behind these lines.
Target: BDNF/NT-3 growth factors receptor (NTRK2, Homo sapiens, UniProt Q16620)

| Compound | assay | conditions | remaining binding |
| --- | --- | --- | --- |
| CCS(=O)(=O)c1cc2cc(C[C@@](O)(CC(C)(C)c3ccc(F)cc3C(N)=O)C(F)(F)F)[nH]c2cn1 | cell-free assay, competition with immobilised ligand | 1 µM | 84% |
| O=C(NCC1CCOCC1)c1n[nH]cc1NC(=O)c1c(F)cccc1F | binding, competition with immobilised ligand | 1 µM | 100% |
| COc1cnc(Nc2cccc(S(N)(=O)=O)c2)nc1N1CCN(c2ccccc2)C(=O)C1 | binding, competition with immobilised ligand | 1 µM | 100% |
| Cc1cnc(Nc2ccc(C(=O)N3CCC(N4CCCC4)CC3)cc2)nc1-c1cc2ccccc2s1 | binding, competition with immobilised ligand | 1 µM | 4.1% |
| COc1ncc2cc3ccccc3nc2c1C#N | cell-free assay, competition with immobilised ligand | 5 µM | 98% |
| C[C@H]1CCN(c2nccc(-c3cnn4ncccc34)n2)C1 | binding | 1 µM | 61% |
| O=C(NCCCN1CCOCC1)c1ccc(Nc2nccc(-c3cc4ccccc4s3)n2)cc1 | binding, competition with immobilised ligand | 1 µM | 69% |
| CN(c1nccc(-c2cnn3ncccc23)n1)C1CC1 | binding | 1 µM | 100% |
| O=C(O)[C@@H]1[C@@H](Cn2nnc3ccccc3c2=O)CC[C@H]1C(=O)c1ccc(OCCC2CCOCC2)cc1 | cell-free assay, competition with immobilised ligand | 1 µM | 93% |
| c1cncc(-c2cccc(Nc3nccc(NC4CCCCC4)n3)c2)c1 | binding, competition with immobilised ligand | 10 µM | 16% |
| O=C(NCCCN1CCOCC1)c1ccc(Nc2ncc(Cl)c(-c3ccc(Cl)s3)n2)cc1 | binding, competition with immobilised ligand | 1 µM | 15% |
| O=C(NCc1ncc(C(F)(F)F)cc1Cl)c1ccc2c(c1)C1(CCS(=O)(=O)CC1)[C@@H](C1CC1)N2S(=O)(=O)c1ccc(F)cc1 | cell-free assay, competition with immobilised ligand | 1 µM | 71% |
| N[C@H]1CCN(c2nccc(-c3cnn4ncccc34)n2)C1 | binding | 1 µM | 100% |
| CN(C)CC#Cc1ccc(OCCCc2sc(N3CCc4cccc(C(=O)Nc5nc6ccccc6s5)c4C3)nc2C(=O)O)c(F)c1 | cell-free assay, competition with immobilised ligand | 1 µM | 100% |
| C[C@@H](c1ccc(-n2cnc3c(N)ncnc32)cc1)N1CCc2nn(C)c(Cc3ccccc3)c2C1=O | binding, competition with immobilised ligand | 0.1 µM | 24% |
| F[C@@H]1CCN(c2nccc(-c3cnn4ncccc34)n2)C1 | binding | 1 µM | 100% |
| CNC(=O)[C@@H]1CC[C@@H](n2c(-c3ccc4cnccc4c3)nc3ccc(C(=O)NCc4cccc(C(N)=O)c4)cc32)C1 | binding, competition with immobilised ligand | 1 µM | 100% |
| CC1=C(C#N)C(c2ccc3c(c2)c(NC(=O)c2ccccc2C)nn3C)C(C#N)=C(C)N1 | cell-free assay, competition with immobilised ligand | 1 µM | 72% |
| CN(C)c1nccc(-c2cnc3ncccn23)n1 | binding | 1 µM | 65% |
| O=C(NC[C@@H]1[C@H]2CN(C(=O)OCc3cc(C(F)(F)F)cc(C(F)(F)F)c3)C[C@@H]12)c1ccc2[nH]nnc2c1 | cell-free assay, competition with immobilised ligand | 1 µM | 99% |
| CN(CCCC(F)(F)F)c1nccc(-c2cnn3ncccc23)n1 | binding | 1 µM | 100% |
